A selection: hits, their analogues and other compounds. The true share with any hit is near 1.9%.
STEP block – blocks human striatal-enriched tyrosine phosphatase. 0.25% of 360,000 active. P54829. inhibition, % at 20 µM. recombinant STEP, OMFP fluorogenic substrate, fluorescence;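 active = inhibition at 20 µM, scaled per plate between control wells, above about 37%, limit read from the data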;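 also: 0% = DMSO with enzyme and substrate and 100% = substrate only without enzyme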
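System: STEP phosphatase, cell-free reaction; Buffer or medium: Bis-Tris pH 6.0 buffer with DTT, detergent; Incubation: 20 min at room temperature, dark; Measured by: fluorescence, 480/540 nm.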
FAS TE block – inhibitors of human fatty acid synthase thioesterase domain; P49327; recombinant FAS-TE, OMFH fluorogenic substrate, fluorescence endpoint; inhibition, % at 15 µM; 0.67% of 360,000 active; AID 602261;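 active = compounds whose normalised, plate-corrected inhibition of enzyme fluorescence in the single-dose primary screen is 50% or more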;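 also: 0% = DMSO with enzyme and 100% = substrate without enzyme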
LMPTP block – LMPTP (human) inhibition. recombinant LMPTP-A, OMFP fluorogenic substrate, fluorescence intensity. inhibition, % at 20 µM. 0.22% of 360,000 active. AID 651560;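 active = compounds that cut the enzyme signal by at least half of the control window in the single-dose screen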;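 also: plate controls were DMSO wells with enzyme plus substrate for no effect and substrate without enzyme for full effect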
Target sequence (P24666 whole entry, looked up): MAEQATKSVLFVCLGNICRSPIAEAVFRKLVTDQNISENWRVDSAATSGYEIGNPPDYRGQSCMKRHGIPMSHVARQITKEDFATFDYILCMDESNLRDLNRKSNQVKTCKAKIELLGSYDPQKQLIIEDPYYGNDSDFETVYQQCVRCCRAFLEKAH
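Test system: LMPTP-A, protein tyrosine phosphatase of low molecular weight; Input: 0.625 nM enzyme; Incubation: 50 min dark incubation at room temperature; Signal: endpoint fluorescence intensity from OMFP dephosphorylation; Read-out basis: % inhibition versus control wells.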
SUMO1 PPI mod – alters human SUMO1 binding to SIM partners; SUMO1 binding to a labelled peptide, TR-FRET, 1 h; inhibition, % at 20 µM; 0.33% of 360,000 active; in the data active = inhibition above about 37%
Target sequence (P63165 whole entry, looked up): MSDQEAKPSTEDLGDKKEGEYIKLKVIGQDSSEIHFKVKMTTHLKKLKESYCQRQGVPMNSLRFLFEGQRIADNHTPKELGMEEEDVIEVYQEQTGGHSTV
Scp1 inh – Scp-1 (human) phosphatase inhibition | Q9GZU7 | Recombinant Scp1, phosphopeptide, malachite green phosphate absorbance | inhibition, % at 20 µM | 0.88% of 340,000 active | AID 493091;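 active = inhibition above about 50% at 20 µM, limit read from the data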;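 also: plate controls were DMSO wells with enzyme for no effect and wells lacking enzyme for full effect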
Target sequence (Q9GZU7 76-261 limits assumed): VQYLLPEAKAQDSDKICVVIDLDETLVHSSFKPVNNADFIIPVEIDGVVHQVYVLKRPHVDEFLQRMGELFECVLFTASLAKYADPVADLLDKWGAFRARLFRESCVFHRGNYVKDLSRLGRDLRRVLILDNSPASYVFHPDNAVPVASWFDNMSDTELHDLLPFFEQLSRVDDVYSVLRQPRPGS
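Material: truncated SCP-1 phosphatase (76-261aa) / Buffer or medium: 50 mM Tris acetate pH 5.5, 0.005% Tween-20, 10 mM MgCl2 / Compound dosing: one concentration, 20 µM, with 1.0% DMSO / Incubation: 45 min room-temperature reaction, 5 min colour, 30 min stabiliser / Detection: colorimetric free-phosphate detection, absorbance 630 nm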
Scp-1 conf – Scp-1 (human) inhibition, single-dose confirmed; inhibition, % at 20 µM; shares compounds with Scp1 inh; recombinant SCP-1 catalytic domain, phosphate release, malachite green absorbance; 61% of 2,500 active; AID 540281;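 also: plate controls were DMSO with enzyme for no effect and buffer wells lacking enzyme for full effect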
MG interference – colorimetric interference in Scp-1 counter-screen; 2,500 tested, under 10 active; apparent inhibition (interference), % at 20 µM; Colorimetric interference counterscreen, malachite green absorbance 630 nm; shares compounds with Scp1 inh; AID 540313;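 also: compounds added after enzyme reaction finished so only phosphate colour detection is probed; plate controls were DMSO wells with completed Scp-1 reaction for no effect and substrate wells lacking enzyme for full effect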
Scp-1 Tm shift – validation of human Scp-1 inhibitors by thermal shift binding; thermal shift relative to vanadate control, % at 40 µM; Recombinant SCP1, Sypro Orange thermal shift Tm; 25% of 1,500 active; shares compounds with Scp1 inh; AID 540329;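 active = substances whose mean melting-temperature shift, as a percentage of the reference inhibitor's shift, reaches about 5.3%, limit read from the data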;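 also: 0% = Tm of DMSO wells and 100% = Tm with sodium orthovanadate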
Starred values were filed as active, the others as inactive; · = not tested or not shown.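 The calls were made as follows, unless noted: active = inhibition of at least 30% at 20 µM; inactive = the rest.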

SMILES	STEP block	FAS TE block	LMPTP block	SUMO1 PPI mod	Scp1 inh	Scp-1 conf	MG interference	Scp-1 Tm shift
O=C(Nc1cc(C(F)(F)F)cc(C(F)(F)F)c1)[C@H]1O[C@@H](n2ccc(=O)[nH]c2=O)[C@H](O)[C@@H]1O	12	-5	-1	3	·	·	·	·
CCc1nc2ccc(C(=O)NCCc3c[nH]c4ccccc34)cn2c1N(C)Cc1ccc(N(C)C)cc1	1	12	5	5	·	·	·	·
O=C(Nc1cccc2nsnc12)c1ccc2c(c1)OCCO2	2	0	0	-20	70*	-16	-16	·
CCCN1C(=O)c2cc(C(=O)O)ccc2C1O (configuration not stated)	0	-6	-2	6	0	·	·	·
O=C(CSC(=S)N1CCCC1)N/N=C/c1c(O)[nH]c(=S)[nH]c1=O	-3	-3	-2	-8	-8	·	·	·
N#C/C(=C\c1ccc(OCc2ccc(C(=O)O)cc2)cc1)C(=O)NCc1ccccc1	19	2	-1	-16	91*	81*	-11	-24
O=C(Nc1cccc2ncccc12)c1ccccc1Cl	-3	-5	-1	-4	98*	4	-2	·
COc1ccc(-c2c(C(=O)c3ccc(Br)cc3)[nH]c(N)c2C(=O)c2ccccc2)cc1OC	·	0	1	-1	·	·	·	·
CCc1ccccc1NC(=O)CNC(=O)CCc1nc2sc3c(c2c(=O)[nH]1)CCCC3	7	-2	10	9	70*	66*	-18	-3
N#CC(=C(O)CN1CCN(c2ccccc2F)CC1)c1nc(-c2ccc(Cl)cc2)cs1	0	-3	-4	0	2	·	·	·
O=C(CN1C(=O)S/C(=C\c2ccc(O)c([N+](=O)[O-])c2)C1=O)Nc1ccc(N2CCOCC2)cc1	12	-1	22	-12	62*	60*	-2	2
CC(C)c1ccc(NC(=O)C2CC(=O)N(C(C)C)C2)cc1 (configuration not stated)	2	-4	1	2	-9	-11	-12	·
CCN(CC)S(=O)(=O)c1ccc(/C=C/C(=O)OCC(=O)NCc2ccco2)cc1	7	-2	10	-17	71*	79*	2	4
C[C@H]1CN([C@@H](C)CO)C(=O)c2cccc(NC(=O)c3ccncc3)c2O[C@H]1CN(C)C(=O)Nc1ccccc1	-2	-10	1	4	95*	72*	-13	-16
COc1cc(OC)c2ccc(=O)oc2c1C(CC(=O)N1CCCC1)c1ccc2c(c1)OCO2 (configuration not stated)	8	4	2	-2	48	·	·	·
COc1ccc2nc(NC(=O)C3CCN(S(=O)(=O)c4cccs4)CC3)sc2c1	1	41	0	11	-3	·	·	·
O=[N+]([O-])c1cc2c(c3cccnc13)COCO2	0	-4	13	-21	62*	52*	-10	-2
Cc1cc(CC(=O)O)c2oc(-c3ccoc3)cc(=O)c2c1	·	·	·	·	75*	46*	-15	5
Cc1ccccc1NC(=O)Cn1nnc(S(=O)(=O)c2ccc(C(C)(C)C)cc2)c1N	21	-4	48	10	106*	76*	-19	-29
CCn1ncc(Br)c1C(=O)NC(C)c1ccccc1 (configuration not stated)	-19	-12	-1	3	81*	-1	-5	·
CN(Cc1cnc2nc(N)nc(N)c2n1)c1ccc(C(=O)NC(CCC(=O)O)C(=O)O)cc1C(F)(F)F (configuration not stated)	4	-5	25	12	50*	3	-8	·
Cn1c(Br)nc2c1c(=O)n(Cc1ccccc1)c(=O)n2C	15	2	1	9	-12	·	·	·
CC[n+]1c(/C=C(\C)SC)sc2ccccc21	3	-6	2	-3	0	·	·	·
Cc1cccc2cc(/C=N/NC(=O)c3ccncc3)c(Cl)nc12	-3	2	-1	-2	-11	·	·	·
CCN(CC(=O)Nc1c(F)cccc1F)C(=O)CCc1nc2sc3c(c2c(=O)[nH]1)CCCC3	10	-4	20	23	65*	59*	-22	9.0*
SMILES	STEP block	FAS TE block	LMPTP block	SUMO1 PPI mod	Scp1 inh	Scp-1 conf	MG interference	Scp-1 Tm shift
CN(C)S(=O)(=O)c1ccc(C(=O)NCC[N+]2(C)CCCCCC2)o1	-4	-4	-3	4	68*	-21	-19	·
O=C(CCc1nnc2ccc(NCc3ccco3)nn12)Nc1ccccn1	3	-4	-1	14	59*	52*	-15	1
O=c1c2c(nc3cc(-c4ccc(Cl)cc4)[nH]n13)CCS2	22	-5	61*	10	84*	31*	-4	2
CCOC(=O)[C@]12CCCC=C1N(CCc1ccc(OC)c(OC)c1)C(=O)[C@H](CC(=O)N1CCCC1)C2	·	·	0	-5	·	·	·	·
CCCNC(=O)c1cc(C2CCCCN2S(=O)(=O)Cc2cccc(C(F)(F)F)c2)on1 (configuration not stated)	2	3	-1	-3	·	·	·	·
O=C(CCN1C(=O)/C(=C\C=C\c2ccccc2)SC1=S)Nc1cccc(C(=O)O)c1	15	3	46	11	85*	75*	-19	11*
CCCOc1ccc2ccccc2c1/C=N/n1c(C)nnc1-n1nc(C)cc1C	-1	1	-1	-15	-15	·	·	·
O=C(Nc1ccc(Nc2ccccc2)cc1)c1ccc(Cl)cc1[N+](=O)[O-]	0	22	1	-6	-15	·	·	·
COc1ccc(CNC(=O)COC(=O)c2ccc(S(=O)(=O)NCc3ccco3)cc2)cc1	6	0	2	2	55*	61*	-12	-1
Cn1c(O)c(N=NC(=S)Nc2ccccc2F)c2cc(S(=O)(=O)N3CCOCC3)ccc21	0	9	1	-8	4	·	·	·
CCc1nnc(NC(=O)C2(C)COC(c3ccccc3)OC2)s1 (configuration not stated)	0	1	-1	0	55*	-5	-4	·
O=C1C2C(C(=O)N1/N=C/c1ccc([N+](=O)[O-])o1)C1C=CC2C12CC2 (configuration not stated)	2	-11	0	-14	-2	·	·	·
Cn1c(=O)c(=O)n(C)c2cc(S(=O)(=O)NCCOc3ccccc3)ccc21	1	2	0	1	-1	·	·	·
CC1CCN(CC(O)COC2CC(C)CC(C)(C)C2)CC1 (configuration not stated)	-1	-5	-2	4	18	·	·	·
O=C(COC(=O)c1cccc(S(=O)(=O)N2CCCC2)c1)Nc1ccccc1	-2	4	-3	-1	-3	·	·	·

Screening results as filed in PubChem BioAssay.
